Reference: ChEMBL document CHEMBL1127825, “Synthesis and in vitro evaluation of 9-anilino-3,6-diaminoacridines active against a multidrug-resistant strain of the malaria parasite Plasmodium falciparum” (J Med Chem, 1994)
Values after ≈ are worked out from the molar mass of the structure shown.

What was measured:
[1] = In vitro therapeutic index value is the ratio between IC50 values of [J] and [P]; format: cell-based; conditions: human, Jurkat cells; read-out: TI
Jurkat = experiment: Concentration required to reduce growth of human jurkat leukemia cells to 50% of control cultures, determined using a 72 hr continuous exposure; format: functional, cell-based
Summary of the method: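 Human Jurkat leukemia cells given continuous drug exposure for 72 h, then counted on a hemocytometer. IC50 is the concentration that cuts cell growth to 50% of untreated controls. Values are means of at least two independent determinations, with variation typically ±15%.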

Plasmodium falciparum [2] = experiment: Inhibitory concentration IC50 against Plasmodium falciparum K1 by [3H]hypoxanthine uptake over 24 hr; format: functional, organism-based
Summary of the method: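 K1 strain of P. falciparum (chloroquine- and pyrimethamine-resistant) in infected erythrocyte suspensions at 0.5% initial parasitemia, exposed to drug for 24 h at 37 °C. Read-out is [3H]hypoxanthine incorporation into parasites. IC50 is the concentration giving 50% inhibition relative to untreated controls.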

Plasmodium falciparum [3] = experiment: Inhibitory concentration against Plasmodium falciparum K1 infected erythrocytes; format: functional, organism-based
Summary of the method: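 Chloroquine- and pyrimethamine-resistant K1 strain in infected erythrocyte suspensions (0.5% initial parasitemia), exposed to drug for 24 h at 37 °C. Read-out: [3H]hypoxanthine incorporation into parasites. IC50 in μM is the concentration that reduces incorporation to 50% of untreated controls.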

Plasmodium falciparum [4] = experiment: Inhibitory concentration against Plasmodium falciparum W2 infected erythrocytes; format: functional, organism-based
Plasmodium falciparum [5] = experiment: Inhibitory concentration against Plasmodium falciparum D6 infected erythrocytes; format: functional, organism-based
[6] = biological target: T1, DNA topoisomerase 2 (Plasmodium falciparum K1) (UniProt P41001); experiment: Minimum inhibitory concentration required to completely inhibit topoisomerase II activity from Plasmodium falciparum was determined using P4 DNA […] assay
T1 sequence (whole entry): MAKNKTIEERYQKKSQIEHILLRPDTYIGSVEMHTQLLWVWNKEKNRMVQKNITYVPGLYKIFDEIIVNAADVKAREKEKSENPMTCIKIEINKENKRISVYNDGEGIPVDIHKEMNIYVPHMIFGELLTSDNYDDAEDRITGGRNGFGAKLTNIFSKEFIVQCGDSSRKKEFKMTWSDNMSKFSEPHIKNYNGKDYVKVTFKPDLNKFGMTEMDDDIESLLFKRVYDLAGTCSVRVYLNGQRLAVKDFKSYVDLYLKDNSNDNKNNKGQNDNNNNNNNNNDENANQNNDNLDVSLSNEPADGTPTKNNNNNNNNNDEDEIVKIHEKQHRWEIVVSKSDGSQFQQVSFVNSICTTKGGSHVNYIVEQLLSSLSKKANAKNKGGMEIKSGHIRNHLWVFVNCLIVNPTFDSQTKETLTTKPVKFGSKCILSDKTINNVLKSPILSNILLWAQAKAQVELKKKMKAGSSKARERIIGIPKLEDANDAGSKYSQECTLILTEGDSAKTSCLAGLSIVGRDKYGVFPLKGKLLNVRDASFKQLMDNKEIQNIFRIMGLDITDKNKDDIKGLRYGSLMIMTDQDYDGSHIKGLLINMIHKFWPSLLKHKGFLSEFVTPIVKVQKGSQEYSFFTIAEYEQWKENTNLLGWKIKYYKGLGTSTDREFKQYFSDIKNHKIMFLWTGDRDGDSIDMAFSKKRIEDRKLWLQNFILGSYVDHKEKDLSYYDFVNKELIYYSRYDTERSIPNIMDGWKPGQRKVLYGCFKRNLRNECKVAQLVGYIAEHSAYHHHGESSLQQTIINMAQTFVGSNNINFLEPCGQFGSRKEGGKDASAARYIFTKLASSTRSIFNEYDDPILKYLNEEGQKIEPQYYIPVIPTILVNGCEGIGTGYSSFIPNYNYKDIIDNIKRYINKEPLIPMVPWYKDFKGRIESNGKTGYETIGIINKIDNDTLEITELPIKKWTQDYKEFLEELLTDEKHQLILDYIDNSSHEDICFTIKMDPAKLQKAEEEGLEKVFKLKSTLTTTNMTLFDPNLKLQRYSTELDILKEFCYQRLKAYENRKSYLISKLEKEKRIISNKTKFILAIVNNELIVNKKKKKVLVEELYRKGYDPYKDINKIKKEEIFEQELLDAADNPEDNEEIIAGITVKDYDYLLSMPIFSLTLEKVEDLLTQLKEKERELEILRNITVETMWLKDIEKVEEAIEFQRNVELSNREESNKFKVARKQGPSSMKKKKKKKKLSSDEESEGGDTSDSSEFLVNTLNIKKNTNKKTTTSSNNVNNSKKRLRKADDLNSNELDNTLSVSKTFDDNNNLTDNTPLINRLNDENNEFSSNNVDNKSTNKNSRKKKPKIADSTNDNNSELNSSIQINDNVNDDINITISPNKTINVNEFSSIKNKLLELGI

[7] = biological target: DNA topoisomerase II (Homo sapiens) (UniProt P11388+Q02880); experiment: Minimum inhibitory concentration required to completely inhibit topoisomerase II activity from jurkat human leukemia cells was determined using P4 DNA unknotting assay
Summary of the method: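 Enzyme is a partially purified topoisomerase II extract from midlog Jurkat cells, made by sonication in Tris pH 8/KCl/MgCl2/EGTA buffer with protease inhibitors, then PEG/KCl precipitation. Extract is diluted to a set P4 DNA unknotting activity. Proteinase K method scores unknotting and linearization of phage P4 DNA on 0.7% agarose gels stained with ethidium bromide. MIC is the concentration giving complete inhibition.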

| SMILES | selectivity ratio [1] | IC50 (Jurkat) [µM] | IC50 (Plasmodium falciparum [2]) [µM] | IC50 (Plasmodium falciparum [3]) [µM] | IC50 (Plasmodium falciparum [4]) [µM] | IC50 (Plasmodium falciparum [5]) [µM] | MIC [6] [µM] | MIC [7] [µM] |
| --- | --- | --- | --- | --- | --- | --- | --- | --- |
| COc1cc(Nc2c3ccccc3nc3ccccc23)ccc1NS(C)(=O)=O [o-Amsacrine] | 0.4 | 10 | 26 | – | – | – | – | – |
| CN(C)Cc1ccc(Nc2c3ccc(N)cc3nc3cc(N)ccc23)cc1 | > 500 | > 20 | 0.04 | 0.04 | 0.277 | 0.113 | 50 (≈ 17.9 µg/mL) | 20 (≈ 7.15 µg/mL) |
| CN(C)c1ccc(Nc2c3ccccc3nc3ccccc23)cc1 | < 2 | < 1 | 0.47 | – | – | – | – | – |
| COc1cc(NS(C)(=O)=O)ccc1Nc1c2ccc(N(C)C)cc2nc2cc(N(C)C)ccc12 | < 2.5 | < 1 | 0.4 | – | – | – | – | – |
| NS(=O)(=O)c1ccc(Nc2c3ccc(Cl)cc3nc3cc(Cl)ccc23)cc1 | – | > 20 | > 10 | – | – | – | 100 (≈ 41.8 µg/mL) | > 100 |
| Cc1ccc(Nc2c3ccc(N)cc3nc3cc(N)ccc23)cc1 | 20 | 3 | 0.15 | – | – | – | – | – |
| Nc1ccc2c(Nc3ccc(CN4CCCCC4)cc3)c3ccc(N)cc3nc2c1 | > 100 | > 20 | 0.2 | – | – | – | – | – |
| CNS(=O)(=O)c1ccc(Nc2c3ccc(N)cc3nc3cc(N)ccc23)cc1 | 143 | 2 | 0.014 | – | – | – | 25 (≈ 9.84 µg/mL) | 20 (≈ 7.87 µg/mL) |
| CNc1ccc(Nc2c3ccc(N)cc3nc3cc(N)ccc23)cc1 | 72 | 11.5 | 0.16 | – | – | – | – | – |
| CS(=O)(=O)Nc1ccc(Nc2c3ccccc3nc3ccccc23)cc1 | < 0.3 | < 1 | 3 | – | – | – | – | – |
| COc1ccc2c(Nc3ccc(S(N)(=O)=O)cc3)c3ccc(OC)cc3nc2c1 | < 3.2 | 3.1 | > 10 | – | – | – | > 100 | > 100 |
| Nc1ccc2c(Nc3ccccc3)c3ccc(N)cc3nc2c1 | 50 | 15 | 0.3 | – | – | – | – | – |
| COc1cc(N=c2c3ccccc3[nH]c3cc(N)ccc23)ccc1NS(C)(=O)=O | < 0.4 | < 1 | 2.7 | – | – | – | – | – |
| Nc1ccc2c(=Nc3ccc(S(N)(=O)=O)cc3)c3ccc(N)cc3[nH]c2c1 | 1000 | 20 | 0.02 | – | – | – | 6 (≈ 2.28 µg/mL) | 20 (≈ 7.59 µg/mL) |
| CN(C)S(=O)(=O)c1ccc(Nc2c3ccc(N)cc3nc3cc(N)ccc23)cc1 | 31 | 5 | 0.16 | – | – | – | – | – |
| CNC(=O)c1ccc(Nc2c3ccc(N)cc3nc3cc(N)ccc23)cc1 | > 500 | > 20 | 0.04 | – | – | – | – | – |
| COc1ccc(Nc2c3ccc(N)cc3nc3cc(N)ccc23)cc1 | 27 | 4 | 0.15 | – | – | – | 6 (≈ 1.98 µg/mL) | 20 (≈ 6.61 µg/mL) |
| NC(=O)c1ccc(Nc2c3ccc(N)cc3nc3cc(N)ccc23)cc1 | > 285 | > 20 | 0.07 | – | – | – | 6 (≈ 2.06 µg/mL) | 20 (≈ 6.87 µg/mL) |
| CN(C)c1ccc(Nc2c3ccc(N)cc3nc3cc(N)ccc23)cc1 | 176 | 6 | 0.034 | 0.034 | 0.118 | 0.063 | 12.5 (≈ 4.29 µg/mL) | 20 (≈ 6.87 µg/mL) |
| CS(=O)(=O)Nc1ccc(Nc2c3ccc(N)cc3nc3cc(N)ccc23)cc1 | 33 | 1 | 0.03 | – | – | – | 6 (≈ 2.36 µg/mL) | 10 (≈ 3.93 µg/mL) |
| COc1cc(NS(C)(=O)=O)ccc1Nc1c2ccc(N)cc2nc2cc(N)ccc12 | 8 | 0.8 | 0.1 | – | – | – | – | – |

| SMILES | selectivity ratio [1] | IC50 (Jurkat) [µM] | IC50 (Plasmodium falciparum [2]) [µM] | IC50 (Plasmodium falciparum [3]) [µM] | IC50 (Plasmodium falciparum [4]) [µM] | IC50 (Plasmodium falciparum [5]) [µM] | MIC [6] [µM] | MIC [7] [µM] |
| --- | --- | --- | --- | --- | --- | --- | --- | --- |
| [N-]=[N+]=Nc1ccc2c(Nc3ccc(C(N)=O)cc3)c3ccc(N=[N+]=[N-])cc3nc2c1 | 25 | 1.5 | 0.06 | – | – | – | 50 (≈ 19.8 µg/mL) | > 100 |
| CCCCCNCc1ccc(Nc2c3ccc(N)cc3nc3cc(N)ccc23)cc1 | 27 | 16 | 0.6 | – | – | – | – | – |
| [N-]=[N+]=Nc1ccc2c(Nc3ccc(S(N)(=O)=O)cc3)c3ccc(N=[N+]=[N-])cc3nc2c1 | 83 | 2.5 | 0.03 | – | – | – | – | – |
| CN(C)Cc1ccc(Nc2c3ccccc3nc3ccccc23)cc1 | 50 | 7.5 | 0.15 | – | – | – | – | – |
| CN(C)Cc1ccc(Nc2c3ccccc3nc3cc(N)ccc23)cc1 | 10 | 2.5 | 0.25 | – | – | – | – | – |
| CNc1ccc(Nc2c3ccccc3nc3ccccc23)cc1 | 3.8 | 1.5 | 0.4 | – | – | – | – | – |
| CN(C)C(=O)c1ccc(Nc2c3ccc(N)cc3nc3cc(N)ccc23)cc1 | > 33 | > 20 | 0.6 | – | – | – | – | – |
| COc1cc(NS(C)(=O)=O)ccc1Nc1c2ccccc2nc2ccccc12 [AMSACRINE] | < 1.5 | < 1 | 0.6 | – | – | – | – | – |
| CN(C)c1ccc2c(Nc3ccccc3)c3ccc(N(C)C)cc3nc2c1 | 0.6 | 1.4 | 2.4 | – | – | – | – | – |
| CNc1ccc(Nc2c3ccccc3nc3cc(N)ccc23)cc1 | 1.6 | 0.5 | 0.32 | – | – | – | – | – |
| CS(=O)(=O)Nc1ccc(Nc2c3ccccc3nc3cc(N)ccc23)cc1 | 0.7 | 2 | 3 | – | – | – | – | – |
| COc1cc(Nc2c3ccc(N)cc3nc3cc(N)ccc23)ccc1NS(C)(=O)=O | 17 | 8.5 | 0.5 | – | – | – | – | – |
| CN(C)Cc1ccc(Nc2c3ccc(Cl)cc3nc3cc(Cl)ccc23)cc1 | 20 | 5 | 0.25 | – | – | – | – | – |
| Nc1ccc(Nc2c3ccccc3nc3ccccc23)cc1 | 0.5 | 0.75 | 1.5 | – | – | – | – | – |
| Nc1ccc2c(Nc3ccc(S(=O)(=O)N4CCCCC4)cc3)c3ccc(N)cc3nc2c1 | 10 | 14 | 1.4 | – | – | – | – | – |
| COc1cc(NS(C)(=O)=O)ccc1Nc1c2ccccc2nc2cc(N)ccc12 | < 5 | < 1 | 0.2 | – | – | – | – | – |
| CN(C)c1ccc(Nc2c3ccccc3nc3cc(N)ccc23)cc1 | < 3.5 | < 1 | 0.29 | – | – | – | – | – |
| Nc1ccc(Nc2c3ccccc3nc3cc(N)ccc23)cc1 | 7.5 | 0.75 | 0.1 | – | – | – | – | – |
| C[C@@H]1CC[C@H]2[C@@H](C)C(=O)O[C@@H]3O[C@@]4(C)CC[C@@H]1[C@]32OO4 [ARTEMISININ] | – | – | – | – | 0.012 | 0.013 | – | – |
| Nc1ccc2c(Nc3ccc(O)cc3)c3ccc(N)cc3nc2c1 | 200 | 10 | 0.05 | – | – | – | 6 (≈ 1.9 µg/mL) | 20 (≈ 6.33 µg/mL) |
